For one data set, the system named is M12. The data set is described as follows: (§1) Antiproliferative activity against human M12 cells after 72 hrs by WST-1 assay. It counts as functional. In short, it runs like this: (§2)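 PC-3 cells kept in serum-free RPMI with L-glutamine, ITS and gentamicin plus 10% FBS. M12 cells got 5% FBS, then after 24 h serum-free medium with 0.01% EGF. Cells plated at 1000/well; after 24 h, drugs added at various concentrations in PBS (controls PBS) for 72 h. Medium then replaced with serum-free medium:WST-1 9:1, absorbance read after 3 h. Non-linear regression fit; mean ± S.E.M., ≥3 experiments in triplicate.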

Data set [1] addresses T1, C-C chemokine receptor type 5 (Homo sapiens, UniProt P51681). The data set can be described thus: Antagonist activity at CCR5 (unknown origin) expressed in MOLT4 cells transfected with Gqi5 assessed as inhibition of RANTES-induced calcium ion mobilization after 15 mins by microplate reader method. It is filed as functional, cell-based, MOLT-4. Particulars: for inhibition: MOLT-4. The procedure, abridged: (§3)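 CCR5-MOLT-4 cells transfected with Gqi5 (Lipofectamine 2000), kept in RPMI 1640/10% FBS with penicillin, streptomycin and 1 mg/mL G418 at 37 °C, 5% CO2. At 48 h post-transfection the cells were resuspended in 50:1 HBSS:HEPES buffer and loaded with Fluo4-AM plus probenecid for 45 min. Ligands were added at varying concentrations for 15 min, then RANTES or buffer was added at 16 s. Fluorescence was read at 494/516 nm for 120 s.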

Data set [2] deals with T1, C-C chemokine receptor type 5. The data set is described as follows: Agonist activity at CCR5 (unknown origin) expressed in MOLT4 cells transfected with Gqi5 assessed as induction of calcium ion mobilization after 15 mins by microplate reader method. Particulars: MOLT-4. It counts as functional, cell-based. In short, it runs like this:
as §3
Target sequence in this assay (P51681 whole entry, looked up): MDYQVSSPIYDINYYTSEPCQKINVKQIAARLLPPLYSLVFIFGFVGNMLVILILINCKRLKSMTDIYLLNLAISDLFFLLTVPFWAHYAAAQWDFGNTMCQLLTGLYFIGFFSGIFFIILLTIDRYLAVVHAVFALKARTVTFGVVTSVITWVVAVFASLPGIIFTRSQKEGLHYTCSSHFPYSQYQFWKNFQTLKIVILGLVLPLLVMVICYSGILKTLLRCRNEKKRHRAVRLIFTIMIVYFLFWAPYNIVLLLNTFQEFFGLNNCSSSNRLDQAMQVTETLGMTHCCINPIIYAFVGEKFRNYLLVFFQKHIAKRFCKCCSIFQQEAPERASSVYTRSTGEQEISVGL

A further data set relates to PC-3. The data set is described as follows: Antiproliferative activity against human PC3 cells after 72 hrs by WST-1 assay. It counts as functional. Particulars: for EC50: PC-3, 72 h, read-out: ED50 (the source's name). In short, it runs like this: as §2
A short description of data set [3]: Cytotoxicity against mouse NIH/3T3 cells after 48 hrs by neutral red dye uptake assay. It is filed as cell-based, NIH3T3. Particulars: read-out: TC50. The procedure, abridged:
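NIH-3T3 mouse embryonic fibroblasts grown in medium with 10% newborn calf serum and 1% penicillin:streptomycin. Compounds at various concentrations in DMEM dilution medium for 48 h. After HBSS wash, neutral red 25 µg/mL in DMEM/5% NBCS for 3 ± 0.1 h. Dye extracted with 50% ethanol/1% acetic acid, shaken 20 min, absorbance 540 nm. TC50 by non-linear regression.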

Data set [4] in a line: as §1. Particulars: M12, 72 h, read-out: ED50 (the source's name). It is filed as functional. The procedure, abridged: as §2

Activity calls are given as the source filed them. No cut-off for these calls is given here.

As for `CCOc1ccc(C2CCN(Cc3ccc([N+](=O)[O-])cc3)CC2)cc1NC(=O)c1cnccn1`, in the data set with M12, the Activity result is “Dose-dependent effect”. In addition, in data set [1], the IC50 was 61 µM and the inhibition entry is “Dose-dependent effect”. Further, the outcome in data set [2] was inactive. In addition, in the data set with PC-3, the Activity entry is “Dose-dependent effect” and the EC50 came out at 109 µM. In addition, in data set [3], the CC50 at 48 h is over 100 µM.
Consider `CC(C)Oc1ccc(C2CCN(Cc3ccc(N)cc3)CC2)cc1NC(=O)c1cnccn1`, for which, in data set [1], the 50% inhibitory concentration (IC50) came out at 77.8 µM and the inhibition result is “Dose-dependent effect”. Moreover, the result in data set [2] was inactive.
For `CC(=O)Nc1ccc(CN2CCC(c3ccc(OC(C)C)c(NC(=O)c4ccccc4)c3)CC2)cc1` the same measures were 92.2 µM, “Dose-dependent effect” and “inactive”.
As to `CCN(CC)c1ccc(CN2CCC(c3ccc(OC)c(NC(=O)c4cnccn4)c3)CC2)cc1`, in data set [1], the IC50 was determined as 56 µM and the inhibition result was “Dose-dependent effect”. Further, the result in data set [2] was inactive.
For `COc1ccc(C2CCN(Cc3ccc([N+](=O)[O-])cc3)CC2)cc1NC(=O)c1ccccc1` the same measures were 28.7 µM, “Dose-dependent effect” and “inactive”.
For `CCN(CC)c1ccc(CN2CCC(c3ccc(OC)c(NC(=O)c4ccccc4)c3)CC2)cc1` the same measures were 90 µM, “Dose-dependent effect” and “inactive”.
Turning to `CCOc1ccc(C2CCN(Cc3ccc(NC(C)=O)cc3)CC2)cc1NC(=O)c1cnccn1`, the EC50 in data set [4] came to 58 µM; with PC-3 it was 50 µM. The Activity entry in the data set with M12 and in the data set with PC-3 was “Dose-dependent effect” throughout. The IC50 in data set [1] was determined as 47 µM. Besides, in data set [1], the inhibition entry was “Dose-dependent effect”. Further, in data set [2], the result was inactive. The CC50 at 48 h in data set [3] was over 100 µM.
Take `COc1ccc(C2CCN(Cc3ccc(N)cc3)CC2)cc1NC(=O)c1cnccn1`: the results for the EC50 (in data set [4]; in the data set with PC-3) were 73.7 µM and 72.3 µM, respectively. In addition, the Activity entry with M12 and in the data set with PC-3 was “Dose-dependent effect” throughout. In data set [1], the IC50 was found to be 38.8 µM. Besides, the inhibition entry in data set [1] was “Dose-dependent effect”. In data set [2], the outcome was inactive. Also, in data set [3], the CC50 at 48 h was over 100 µM.
On to `CC(C)Oc1ccc(C2CCN(Cc3ccc([N+](=O)[O-])cc3)CC2)cc1NC(=O)c1ccccc1`, for which, in data set [1], the IC50 was 45 µM and the inhibition entry is “Dose-dependent effect”. In data set [2], the result was inactive.
For `COc1ccc(C2CCN(Cc3ccc(N)cc3)CC2)cc1NC(=O)c1ccccc1` the same measures were 77 µM, “Dose-dependent effect” and “inactive”.
For `COc1ccc(C2CCN(Cc3ccc([N+](=O)[O-])cc3)CC2)cc1NC(=O)c1cnccn1` the same measures were 73 µM, “Dose-dependent effect” and “inactive”.
For `CCN(CC)c1ccc(CN2CCC(c3ccc(OC(C)C)c(NC(=O)c4ccccc4)c3)CC2)cc1` the same measures were 138 µM, “Dose-dependent effect” and “inactive”.
With `COc1ccc(C2CCN(Cc3ccc(NC(C)=O)cc3)CC2)cc1NC(=O)c1cnccn1`, in data set [1], the IC50 came out at 59 µM and the inhibition result was “Dose-dependent effect”. Moreover, the result in data set [2] was inactive.
For `CCN(CC)c1ccc(CN2CCC(c3ccc(OC(C)C)c(NC(=O)c4cnccn4)c3)CC2)cc1` the same measures were 61 µM, “Dose-dependent effect” and “inactive”.
For `CC(C)Oc1ccc(C2CCN(Cc3ccc([N+](=O)[O-])cc3)CC2)cc1NC(=O)c1cnccn1` the same measures were 65.7 µM, “Dose-dependent effect” and “inactive”.
On to `CCOc1ccc(C2CCN(Cc3ccc(N(CC)CC)cc3)CC2)cc1NC(=O)c1cnccn1`, for which, in data set [4], the EC50 is 18.7 µM. In addition, in the data set on M12, the Activity result is “Dose-dependent effect”. In data set [1], the 50% inhibitory concentration (IC50) amounted to 51.8 µM and the inhibition entry is “Dose-dependent effect”. Further, in data set [2], the outcome was inactive. In addition, in the data set with PC-3, the Activity entry is “Dose-dependent effect” and the EC50 was 77 µM. In addition, in data set [3], the CC50 at 48 h was 46.9 µM.
In the case of `CCOc1ccc(C2CCN(Cc3ccc(NC(C)=O)cc3)CC2)cc1NC(=O)c1ccccc1`, in data set [1], the IC50 came out at 115 µM and the inhibition entry is “Dose-dependent effect”. The outcome in data set [2] was inactive.
For `CC(C)Oc1ccc(C2CCN(Cc3ccc(N)cc3)CC2)cc1NC(=O)c1ccccc1` the same measures were 66.2 µM, “Dose-dependent effect” and “inactive”.
Regarding `CCOc1ccc(C2CCN(Cc3ccc(N(CC)CC)cc3)CC2)cc1NC(=O)c1ccccc1`, in data set [4], the EC50 came out at 15.9 µM. In addition, the Activity entry with M12 was “Dose-dependent effect”. Further, in data set [1], the IC50 was determined as 64 µM and the inhibition result is “Dose-dependent effect”. Moreover, in data set [2], the result was inactive. For the same compound, in the data set with PC-3, the Activity result is “Dose-dependent effect” and the EC50 was 86.6 µM. For the same compound, in data set [3], the CC50 at 48 h was determined as 49.5 µM.
For `CC(=O)Nc1ccc(CN2CCC(c3ccc(OC(C)C)c(NC(=O)c4cnccn4)c3)CC2)cc1`, in data set [1], the IC50 amounted to 88.1 µM and the inhibition result is “Dose-dependent effect”. Further, in data set [2], the result was inactive.
On to `CCOc1ccc(C2CCN(Cc3ccc([N+](=O)[O-])cc3)CC2)cc1NC(=O)c1ccccc1`, for which, in data set [1], the IC50 was found to be 28 µM and the inhibition entry was “Dose-dependent effect”. For the same compound, in data set [2], the result was inactive.
For `CCOc1ccc(C2CCN(Cc3ccc(N)cc3)CC2)cc1NC(=O)c1cnccn1` the same measures were 43.5 µM, “Dose-dependent effect” and “inactive”.
For `CCOc1ccc(C2CCN(Cc3ccc(N)cc3)CC2)cc1NC(=O)c1ccccc1` the same measures were 63 µM, “Dose-dependent effect” and “inactive”.
On to `COc1ccc(C2CCN(Cc3ccc(NC(C)=O)cc3)CC2)cc1NC(=O)c1ccccc1`, for which the EC50 in data set [4] came out at 79.9 µM. Besides, the Activity result with M12 was “Dose-dependent effect”. Also, in data set [1], the IC50 came to 70.8 µM and the inhibition result was “Dose-dependent effect”. Also, the result in data set [2] was inactive. For the same compound, in the data set on PC-3, the Activity entry is “Dose-dependent effect” and the EC50 is 60 µM. The CC50 at 48 h in data set [3] worked out at 92.2 µM.

For the origin of these results see ChEMBL document CHEMBL2434935, “Design, syntheses, and characterization of pharmacophore based chemokine receptor CCR5 antagonists as anti prostate cancer agents” (Eur J Med Chem, 2013).
